Test results from ChEMBL document CHEMBL1152975, “Design and synthesis of orally bioavailable serum and glucocorticoid-regulated kinase 1 (SGK1) inhibitors” (Bioorg Med Chem Lett, 2009).

What was measured:
[1] = target: T1, Serine/threonine-protein kinase Sgk1 (Homo sapiens, UniProt O00141); assay: Inhibition of SGK1 by fluorescence polarization assay
T1 sequence (O00141 whole entry): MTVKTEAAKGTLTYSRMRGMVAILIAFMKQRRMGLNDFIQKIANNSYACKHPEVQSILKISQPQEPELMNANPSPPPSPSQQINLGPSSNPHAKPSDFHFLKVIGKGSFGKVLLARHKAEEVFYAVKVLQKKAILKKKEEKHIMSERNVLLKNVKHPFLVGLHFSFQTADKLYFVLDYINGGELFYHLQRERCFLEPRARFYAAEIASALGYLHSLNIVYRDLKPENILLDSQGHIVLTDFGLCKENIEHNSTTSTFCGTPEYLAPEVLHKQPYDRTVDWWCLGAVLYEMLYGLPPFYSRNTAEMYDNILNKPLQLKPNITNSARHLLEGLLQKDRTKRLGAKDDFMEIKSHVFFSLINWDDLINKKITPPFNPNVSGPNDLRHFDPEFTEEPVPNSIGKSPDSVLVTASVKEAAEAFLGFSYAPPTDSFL

[2] = Dissociation constant, pKa of the compound; type: physicochemical
Rattus norvegicus [3] = assay: Dose normalized AUC (0 to t) in po dosed rat by cassette dosing; type: ADME, organism-based; details: in vivo
Summary of the method: (§1)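 Rats were given a cassette of four compounds as one mixture, dosed iv and orally. Clearance, Vdss and terminal half-life come from the iv arm; oral AUC0–t and dose-normalized AUC0–t come from the oral arm.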

[4] = AUC (0 to t) in po dosed rat by cassette dosing; type: ADME, organism-based; details: plasma; summary of the method: as §1
[5] = Plasma clearance in rat by cassette dosing; type: ADME, organism-based; summary of the method: as §1
[6] = Volume of distribution at steady state in rat by cassette dosing; type: ADME, organism-based; details: in vivo, read-out: Vdss; summary of the method: as §1
[7] = Terminal half life in iv dosed rat by cassette dosing; type: ADME, organism-based; details: in vivo, read-out: beta t1/2; summary of the method: as §1
[8] = target: T1, Serine/threonine-protein kinase Sgk1; assay: Inhibition of SGK1-mediated epithelial sodium channel activity in human M-1 cells assessed as short circuit current by whole cell electrophysiological transepithelial experiment; type: cell-based
[9] = Volume of distribution at steady state in rat by discrete study; type: ADME, organism-based; details: in vivo, read-out: Vdss
Summary of the method: (§2)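 Each compound was dosed on its own (discrete study) to rats, iv and orally. Clearance, Vdss and terminal half-life come from the iv arm; oral AUC0–t and dose-normalized AUC0–t come from the oral arm.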

[10] = AUC (0 to t) in po dosed rat by discrete study; type: ADME, organism-based; details: plasma; summary of the method: as §2
[11] = Plasma clearance in rat by discrete study; type: ADME, organism-based; summary of the method: as §2
[12] = Terminal half life in iv dosed rat by discrete study; type: ADME, organism-based; details: in vivo, read-out: beta t1/2; summary of the method: as §2
Rattus norvegicus [13] = assay: Dose normalized AUC (0 to t) in po dosed rat by discrete study; type: ADME, organism-based; details: in vivo; summary of the method: as §2

Row | IC50 [1] | AUC (Rattus norvegicus [3]) | AUC(0-t) [4] | clearance [5] | Vd [6] | half-life [7] | IC50 [8] | Structure (SMILES) | further results
1 | 160 nM |  |  |  |  |  |  | c1ccc(-c2cnc3[nH]cc(-c4ccc(-c5nnn[nH]5)cc4)c3c2)cc1 | pKa [2]: 4.9
2 |  | 134 ng·h/mL/mg/kg | 313 ng·h/mL | 25.7 mL/min/kg | 0.77 L/kg | 1.58 h |  | O=C(O)c1ccc(-c2c[nH]c3ncc(-c4ccccc4)cc23)cc1C1CCCC1 [GSK-650394] | 
3 | 50 nM |  |  |  |  |  | 1460 nM | CC(C)(C(=O)O)c1ccc(-c2c[nH]c3ncc(-c4ccccc4)cc23)cc1 | 
4 | 3160 nM |  |  |  |  |  |  | COC(=O)c1ccc(-c2c[nH]c3ncc(-c4ccccc4)cc23)cc1 | 
5 | 5000 nM |  |  |  |  |  |  | CC(=O)c1ccc(-c2c[nH]c3ncc(-c4ccccc4)cc23)cc1 | 
6 | 400 nM |  |  |  |  |  |  | NCc1ccc(-c2c[nH]c3ncc(-c4ccccc4)cc23)cc1 | 
7 | 63 nM | 2100 ng·h/mL/mg/kg | 4170 ng·h/mL | 4.32 mL/min/kg | 0.67 L/kg | 4.4 h | 870 nM | CC(C)(C(=O)O)c1ccc(-c2c[nH]c3ncc(-c4ccc5ccccc5c4)cc23)cc1 | 
8 | 40 nM | 905 ng·h/mL/mg/kg | 1910 ng·h/mL | 6.56 mL/min/kg | 2.5 L/kg | 8.13 h | 2000 nM | CC(C)(C(=O)O)c1ccc(-c2c[nH]c3ncc(-c4cccc(C#N)c4)cc23)cc1 | 
9 |  |  |  |  |  |  | 1300 nM | O=C(O)c1ccc(-c2c[nH]c3ncc(-c4ccccc4)cc23)cc1 | Vd [9]: 8.8 L/kg; AUC(0-t) [10]: 392 ng·h/mL; clearance [11]: 64.4 mL/min/kg; half-life [12]: 9.4 h; pKa [2]: 4.2; AUC (Rattus norvegicus [13]): 154 ng·h/mL/mg/kg
10 | 20 nM | 600 ng·h/mL/mg/kg | 1500 ng·h/mL | 9.4 mL/min/kg | 0.43 L/kg | 1.62 h | 710 nM | CCc1cc(-c2c[nH]c3ncc(-c4ccccc4)cc23)ccc1C(=O)O | 
11 | 125 nM |  |  |  |  |  |  | CC(C(=O)O)c1ccc(-c2c[nH]c3ncc(-c4ccc5ccccc5c4)cc23)cc1 (centres undefined) | 
12 | 5 nM | 176 ng·h/mL/mg/kg | 373 ng·h/mL | 21.9 mL/min/kg | 0.62 L/kg | 1.17 h | 580 nM | CC(C)Cc1cc(-c2c[nH]c3ncc(-c4ccccc4)cc23)ccc1C(=O)O | 
13 |  |  |  |  |  |  | 880 nM | O=C(O)Cc1ccc(-c2c[nH]c3ncc(-c4ccc5ccccc5c4)cc23)cc1 | Vd [9]: 1.3 L/kg; AUC(0-t) [10]: 467 ng·h/mL; clearance [11]: 21.3 mL/min/kg; half-life [12]: 4.22 h; AUC (Rattus norvegicus [13]): 225 ng·h/mL/mg/kg
